The list is not random: actives were taken first. Their share in the collection is about 2.9%.
SENP1 FRET inh – human SENP1 catalytic domain inhibitors, primary screen, biochemical, FRET, uHTS; AID 624204, 2012; actives 0.21% (n = 360,000); inhibition, % at 10 µM; recombinant SENP1 catalytic domain, CyPet-SUMO1-YPet FRET cleavage; Sentrin-specific protease 1 (Homo sapiens), Q9P0U3;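 active = inhibition at least 30% at 10 µM, raw YFP signal under a set limit, fluorescence ratio 0.5 to 1.5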;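 also: 0% = enzyme with DMSO and 100% = no enzyme wells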
Target sequence (Q9P0U3 419-644 limits assumed): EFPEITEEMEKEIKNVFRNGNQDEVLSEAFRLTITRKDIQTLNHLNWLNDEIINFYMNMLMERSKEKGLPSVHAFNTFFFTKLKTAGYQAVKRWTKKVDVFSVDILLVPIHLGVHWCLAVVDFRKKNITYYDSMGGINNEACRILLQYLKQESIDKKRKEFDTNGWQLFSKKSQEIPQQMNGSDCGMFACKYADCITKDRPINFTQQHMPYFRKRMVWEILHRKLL
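Test system: human SENP1 catalytic domain; medium: Tris pH 8 buffer plus EDTA, NaCl, BME, BSA, NP40, catalase; incubation: 50 min reaction at room temperature; technique: FRET, CFP and YFP emission; controls: no-enzyme low control and enzyme-plus-DMSO high control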
HSP90 refold inh – HSP90 inhibitors, primary screen, cell lysate, luminescence; Heat shock protein HSP 90 (rabbit reticulocyte lysate; luciferase refolding); Rabbit reticulocyte lysate, luciferase refolding luminescence, 3 h; inhibition, % at 5.6 µM; actives 0.91% (n = 290,000); AID 1789, 2009;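 active = inhibition above the screen-wide mean plus 3 SD, computed separately per campaign, cut at about 16% in these data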;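 also: 0% = DMSO wells and 100% = 60 µM geldanamycin wells; inhibitors lower the luminescence because luciferase stays unfolded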
SENP8 block-1 – SENP8 protease inhibitors, primary screen, biochemical, luminescence | Sentrin-specific protease 8 (Homo sapiens), Q96LD8 | purified SENP8, Z-RLRGG-aminoluciferin cleavage | inhibition, % at 10 µM | actives 1.2% (n = 330,000); in the data active = inhibition above about 50%
Target sequence (Q96LD8 whole entry, looked up): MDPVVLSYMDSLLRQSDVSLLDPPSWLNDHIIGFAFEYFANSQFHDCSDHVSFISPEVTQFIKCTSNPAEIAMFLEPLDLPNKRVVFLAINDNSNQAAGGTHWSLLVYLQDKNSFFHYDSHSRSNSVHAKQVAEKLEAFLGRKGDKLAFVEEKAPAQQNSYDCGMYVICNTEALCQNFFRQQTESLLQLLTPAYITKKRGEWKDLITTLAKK
SENP8 block-2 – human SENP8 protease inhibitors, primary screen, biochemical, fluorescence, Nedd8 protein substrate, uHTS | Sentrin-specific protease 8 (Homo sapiens), Q96LD8 | recombinant SENP8 | inhibition, % at 20 µM | actives 0.64% (n = 360,000) | AID 602440, 2012; in the data active = inhibition mostly above about 40%, no sharp cut-off; inactive = mostly below about 27%
SENP6 block – SENP6 protease inhibitors, primary screen, biochemical, luminescence, uHTS. Sentrin-specific protease 6 (Homo sapiens), Q9GZR1. Recombinant SENP6 catalytic domain, aminoluciferin luminescence. inhibition, % at 10 µM. actives 1.8% (n = 330,000);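 active = inhibition above about 50% at the single tested dose, limit read from the data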;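 also: plate controls were DMSO wells with enzyme for no effect and DMSO wells lacking enzyme for full effect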
SENP7 block – SENP7 protease inhibitors, primary screen, biochemical, luminescence, uHTS; actives 1.5% (n = 330,000); recombinant SENP7, Z-RLRGG-aminoluciferin luminescence, 40 min; inhibition, % at 5 µM; Sentrin-specific protease 7 (Homo sapiens), Q9BQF6;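 active = inhibition above about 50% at the single test dose, limit read from the data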;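 also: plate controls were DMSO with enzyme for no effect and no enzyme buffer wells for full effect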
SENP8 confirm – SENP8 protease inhibitors, retest, confirmation, biochemical, luminescence, single concentration | inhibition, % at 12.5 µM | AID 488912, 2010 | actives 40% (n = 6,200) | Recombinant SENP8, Z-RLRGG-aminoluciferin luminescence, 60 min | shares compounds with SENP7 block;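 active = mean inhibition across replicates above about 50%, limit read from the data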
SENP6 conf – SENP6 protease inhibitors, confirmation, biochemical, luminescence, single concentration; shares compounds with SENP7 block; recombinant SENP6, Z-RLRGG-aminoluciferin luminescence; inhibition, % at 12.5 µM; actives 58% (n = 6,200)
SENP7 confirm – SENP7 protease inhibitors, retest, confirmation, biochemical, luminescence, single concentration | shares compounds with SENP7 block | recombinant SENP7, Z-RLRGG-aminoluciferin luminescence, 40 min | inhibition, % at 12.5 µM | actives 69% (n = 6,200) | AID 488917, 2010
Casp3 select – caspase-3 protease inhibitors, confirmation, selectivity assay for SENP inhibitor project, biochemical, single concentration. shares compounds with SENP7 block. purified caspase-3, Z-DEVD-aminoluciferin luminescence, 60 min. inhibition, % at 12.5 µM. actives 60% (n = 6,200). AID 488918, 2010;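 active = mean inhibition above about 50%, limit read from the data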;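 also: plate controls were enzyme with DMSO for no effect and wells without caspase-3 for full effect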
Luc interf – luminescence interference (SENP counter-screen). AID 488919. inhibition, % at 12.5 µM. actives 39% (n = 6,200). Pre-incubated SENP8/Z-RLRGG-aminoluciferin, luciferase luminescence interference. shares compounds with SENP7 block;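 active = mean inhibition above about 50% when retested at one dose, limit read from the data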;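 also: plate controls were DMSO wells with completed reaction for no effect and substrate without enzyme for full effect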
An asterisk follows results filed as active.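 The calls were made as follows, unless noted: active = mean inhibition above about 50% in the one-dose retest (limit read from the data); inactive = the rest.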

Results for CCC(C)Sc1ccc([C@H]2N[C@@](Cc3ccccc3)(C(=O)OC)[C@H]3C(=O)N(C)C(=O)[C@@H]23)cc1 (stereo not given in full) ?
SENP1 FRET inh: -3.8; SENP8 block-1: -0.7; SENP8 block-2: 5.8; SENP6 block: 3.8; SENP7 block: -7.1

What do the screens show for `CN(C)C(=O)CN1CCN(Cc2nc(CC3CC3)no2)CC1`?
SENP1 FRET inh: -4.7; HSP90 refold inh: -0.1; SENP8 block-1: 6.1; SENP8 block-2: 12.7; SENP6 block: 73.0*; SENP7 block: 2.5; SENP8 confirm: 4.6; SENP6 conf: -2.4; SENP7 confirm: -2.1; Casp3 select: -2.9; Luc interf: 0.1

What do the screens show for `O=[N+]([O-])c1nn(-c2ccc3c(c2)OCCO3)n(O)c1=NCCCO`?
SENP1 FRET inh: -0.6; HSP90 refold inh: 4.3; SENP8 block-1: 1.4; SENP8 block-2: 20.8; SENP6 block: 3.6; SENP7 block: 3.7

Results for Cc1cccn2cc(-c3ccc(S(=O)(=O)N4CCCCC4)cc3)nc12 ?
SENP1 FRET inh: -6.2; HSP90 refold inh: -0.3; SENP8 block-1: 16.2; SENP8 block-2: -361.1; SENP6 block: 33.0; SENP7 block: 37.8

How did Cc1cc(C(=O)N/N=C2\CC(=O)c3ccccc32)c(C)n1-c1ccccc1 do in these assays?
SENP1 FRET inh: 6.5; HSP90 refold inh: 9.1; SENP8 block-1: 54.0*; SENP8 block-2: 36.8; SENP6 block: 29.0; SENP7 block: 9.6; SENP8 confirm: 3.4; SENP6 conf: 17.7; SENP7 confirm: 19.9; Casp3 select: 15.7; Luc interf: 1.3

What do the screens show for `CCCN(C(=O)CCSc1ccc(F)cc1)c1c(N)n(Cc2ccccc2)c(=O)[nH]c1=O`?
SENP1 FRET inh: 1.5; HSP90 refold inh: -4.0; SENP8 block-1: -4.8; SENP8 block-2: 2.8; SENP6 block: -9.1; SENP7 block: 12.2

What do the screens show for `CC(=O)c1sc(Nc2nc3cc4c(cc3s2)OCO4)nc1C`?
SENP1 FRET inh: -33.4; HSP90 refold inh: 1.7; SENP8 block-2: -414.3

What do the screens show for `NC(=O)c1nnn(-c2cccc(C(F)(F)F)c2)c1-c1ccccc1`?
SENP1 FRET inh: 2.2; HSP90 refold inh: -0.8; SENP8 block-1: 7.2; SENP8 block-2: 2.6; SENP6 block: -16.4; SENP7 block: 2.9

Results for O=C(COc1ccc2c(c1)CCC2)Nc1ccccn1 ?
SENP1 FRET inh: 4.0; SENP8 block-1: 95.5*; SENP8 block-2: 5.9; SENP6 block: 96.9*; SENP7 block: 98.8*; SENP8 confirm: 97.0*; SENP6 conf: 97.5*; SENP7 confirm: 101.1*; Casp3 select: 96.7*; Luc interf: 96.1*

Assay outcomes (PubChem BioAssay)
